# ChEMBL document CHEMBL3286381 (J Med Chem, 2014)
# Activity calls are given as the source filed them. The rule behind the calls is not given here.
# Columns and labels:
# [1] = target: T1, P2Y purinoceptor 11 (Homo sapiens) (UniProt Q96G91); experiment: Agonist activity at human P2Y11 receptor expressed in human 1321N1 cells assessed as increase of intracellular calcium level after 30 mins using fura-2 AM by fluorescence assay relative to ATP; format: functional, cell-based
# T1 sequence (whole entry): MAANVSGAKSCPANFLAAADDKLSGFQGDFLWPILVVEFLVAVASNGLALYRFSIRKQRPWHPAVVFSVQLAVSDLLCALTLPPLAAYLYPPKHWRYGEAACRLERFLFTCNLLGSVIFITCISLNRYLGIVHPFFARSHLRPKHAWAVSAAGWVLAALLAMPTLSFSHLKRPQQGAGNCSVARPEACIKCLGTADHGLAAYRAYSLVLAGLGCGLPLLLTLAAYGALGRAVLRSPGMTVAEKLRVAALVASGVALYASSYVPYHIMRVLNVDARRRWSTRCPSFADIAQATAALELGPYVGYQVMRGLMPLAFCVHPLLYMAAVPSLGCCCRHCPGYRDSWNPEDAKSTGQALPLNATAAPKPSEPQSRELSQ
# [2] = target: T2, Ectonucleotide pyrophosphatase/phosphodiesterase family member 1 (Homo sapiens) (UniProt P22413); experiment: Inhibition of NPP1 in human HTB-85 cells using pNP-TMP as substrate at 100 uM after 20 mins […]; format: cell-based
# T2 sequence (whole entry): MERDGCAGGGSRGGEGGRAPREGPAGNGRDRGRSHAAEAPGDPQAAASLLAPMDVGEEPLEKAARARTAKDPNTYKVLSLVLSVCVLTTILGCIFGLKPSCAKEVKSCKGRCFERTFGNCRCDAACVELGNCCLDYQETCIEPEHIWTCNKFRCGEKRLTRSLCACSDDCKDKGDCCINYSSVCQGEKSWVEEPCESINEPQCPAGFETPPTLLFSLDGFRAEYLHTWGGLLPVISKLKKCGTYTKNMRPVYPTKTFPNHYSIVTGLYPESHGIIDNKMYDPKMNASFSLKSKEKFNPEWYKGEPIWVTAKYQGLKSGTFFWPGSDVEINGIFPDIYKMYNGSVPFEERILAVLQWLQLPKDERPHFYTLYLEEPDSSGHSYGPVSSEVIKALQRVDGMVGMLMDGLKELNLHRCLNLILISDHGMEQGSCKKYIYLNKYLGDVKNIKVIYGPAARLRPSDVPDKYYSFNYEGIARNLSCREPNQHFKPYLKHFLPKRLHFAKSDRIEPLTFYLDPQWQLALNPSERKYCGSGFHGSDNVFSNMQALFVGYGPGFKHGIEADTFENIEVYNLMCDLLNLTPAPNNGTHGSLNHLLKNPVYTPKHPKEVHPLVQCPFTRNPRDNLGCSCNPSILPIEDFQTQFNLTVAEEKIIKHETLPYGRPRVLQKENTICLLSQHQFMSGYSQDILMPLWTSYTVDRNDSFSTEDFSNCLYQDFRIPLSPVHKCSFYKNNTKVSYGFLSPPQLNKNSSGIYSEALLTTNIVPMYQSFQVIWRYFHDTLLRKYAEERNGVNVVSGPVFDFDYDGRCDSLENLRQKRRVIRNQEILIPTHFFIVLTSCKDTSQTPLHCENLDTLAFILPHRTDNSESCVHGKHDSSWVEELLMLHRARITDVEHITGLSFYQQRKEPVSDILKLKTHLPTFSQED
# Procedure, shortened: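 Assay on intact human osteocarcinoma HTB-85 (SaOS-2) cells as native NPP1 source, in 0.5 mL incubation mixture. pNP-TMP is added to 100 μM final with inhibitor at 100 μM. After 20 min, p-nitrophenol is read at 410 nm. Substrate alone is set as 100%. Three experiments in triplicate.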
# [3] = target: T3, Ectonucleoside triphosphate diphosphohydrolase 3 (Homo sapiens) (UniProt O75355); experiment: Inhibition of human NTPDase-3 using ATP as substrate assessed as inorganic phosphate release at 100 uM after 15 mins relative to control
# T3 sequence (whole entry): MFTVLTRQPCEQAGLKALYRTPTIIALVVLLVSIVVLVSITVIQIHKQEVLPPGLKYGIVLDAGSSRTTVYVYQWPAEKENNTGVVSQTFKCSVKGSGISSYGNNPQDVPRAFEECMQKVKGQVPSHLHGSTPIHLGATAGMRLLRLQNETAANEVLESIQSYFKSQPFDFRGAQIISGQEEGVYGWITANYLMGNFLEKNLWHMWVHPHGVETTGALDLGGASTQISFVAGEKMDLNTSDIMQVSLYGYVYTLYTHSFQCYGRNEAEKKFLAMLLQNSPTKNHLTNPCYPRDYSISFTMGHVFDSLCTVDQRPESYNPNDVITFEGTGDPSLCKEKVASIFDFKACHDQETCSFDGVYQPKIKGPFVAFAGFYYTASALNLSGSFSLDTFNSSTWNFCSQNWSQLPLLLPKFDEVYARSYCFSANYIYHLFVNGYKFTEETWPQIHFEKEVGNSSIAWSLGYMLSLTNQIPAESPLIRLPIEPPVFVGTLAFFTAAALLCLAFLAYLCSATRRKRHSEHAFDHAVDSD
# Procedure, shortened: (§1)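 Protein extracts are from COS-7 cells transiently transfected with human NTPDase1, 2, 3 or 8. Extract is preincubated for 3 min at 37 °C in Tris–Ringer buffer (pH 7.3). […] Three experiments in triplicate.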
# [4] = target: T4, Ectonucleoside triphosphate diphosphohydrolase 1 (Homo sapiens) (UniProt P49961); experiment: Inhibition of human NTPDase-1 using ATP as substrate assessed as inorganic phosphate release at 100 uM after 15 mins relative to control; procedure, shortened: as §1
# T4 sequence (whole entry): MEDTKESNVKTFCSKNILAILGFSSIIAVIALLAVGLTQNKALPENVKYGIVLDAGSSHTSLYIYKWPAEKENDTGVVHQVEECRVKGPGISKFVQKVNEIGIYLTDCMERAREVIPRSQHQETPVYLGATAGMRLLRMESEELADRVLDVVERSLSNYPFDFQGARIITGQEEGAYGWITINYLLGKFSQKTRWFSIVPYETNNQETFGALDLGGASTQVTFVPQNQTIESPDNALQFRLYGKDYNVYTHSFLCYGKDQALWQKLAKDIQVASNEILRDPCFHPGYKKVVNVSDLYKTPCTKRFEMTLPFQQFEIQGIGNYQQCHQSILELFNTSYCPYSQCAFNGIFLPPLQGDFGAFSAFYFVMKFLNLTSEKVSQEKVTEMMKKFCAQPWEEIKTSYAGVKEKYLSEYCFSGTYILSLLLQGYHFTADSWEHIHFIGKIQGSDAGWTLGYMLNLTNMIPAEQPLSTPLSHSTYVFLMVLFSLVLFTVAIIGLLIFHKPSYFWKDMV
# [5] = target: T2, Ectonucleotide pyrophosphatase/phosphodiesterase family member 1 (Homo sapiens); experiment: Inhibition of human NPP1 using pNP-TMP as substrate at 100 uM after 20 mins by reversed-phase HPLC analysis
SMILES,fold change (FC) [1],inhibition [2],inhibition [3] [%],inhibition [4] [%],inhibition [5] [%]
Nc1ncnc2c1ncn2[C@@H]1O[C@H](CO[P@@](O)(=S)OP(=O)(O)C(Cl)(Cl)P(=O)(O)O)[C@@H](O)[C@H]1O,2.2,Active,18.7,0.5,> 90
Nc1ncnc2c1ncn2[C@@H]1O[C@H](CO[P@](O)(=S)OP(=O)(O)CP(=O)(O)O)[C@@H](O)[C@H]1O,,Active,26.8,18.7,> 90
Nc1ncnc2c1ncn2[C@@H]1O[C@H](CO[P@](O)(=S)OP(=O)(O)C(Cl)(Cl)P(=O)(O)O)[C@@H](O)[C@H]1O,,Active,21.8,0.5,> 90
Nc1ncnc2c1ncn2[C@@H]1O[C@H](COP(=O)(O)CP(=O)(O)OP(O)(O)=S)[C@@H](O)[C@H]1O,6.7,Active,40.2,58.4,> 90
Nc1ncnc2c1ncn2[C@@H]1O[C@H](CO[P@@](O)(=S)OP(=O)(O)CP(=O)(O)O)[C@@H](O)[C@H]1O,7.4,Active,24,21.6,> 90
